Experiments:
[1] = system: A549; experiment: Antiproliferative activity against human A549 cells after 24 hrs by MTT assay; type: functional, cell-based; settings: A549, 24 h
[2] = Antiproliferative activity against human SPCA1 cells by MTT assay; type: functional, cell-based
[3] = Partition coefficient, log P of the compound; type: physicochemical; settings: octanol/water
[4] = system: K562; experiment: Antiproliferative activity against human K562 cells by MTT assay; type: functional, cell-based
Method in brief: (§1)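 Cells from the Institute of Cell Biology, CAS (Shanghai), grown in RPMI-1640 with 10% FBS and 100 U/mL penicillin-streptomycin at 37 °C under 5% CO2. Cells were exposed to compounds for 48 h, and viability was read by MTT (or MTS). IC50, the concentration giving 50% inhibition, was calculated by the Logit method. Data are representative of 3 independent experiments.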

[5] = system: K562; experiment: Antiproliferative activity against human K562 cells after 24 hrs by MTT assay; type: functional, cell-based; settings: K562, 24 h
[6] = Antiproliferative activity against […] cells after 24 hrs by MTT assay; type: functional, cell-based; settings: LL/2, 24 h
[7] = Antiproliferative activity against human SPCA1 cells after 24 hrs by MTT assay; type: functional, cell-based; settings: SPCA1, 24 h
[8] = system: A2780; experiment: Antiproliferative activity against human A2780 cells after 24 hrs by MTT assay; type: functional, cell-based; settings: A2780, 24 h
[9] = system: HepG2; experiment: Antiproliferative activity against human HepG2 cells after 24 hrs by MTT assay; type: functional, cell-based; settings: HepG2, 24 h
[10] = system: A549; experiment: Antiproliferative activity against human A549 cells by MTT assay; type: functional, cell-based; method in brief: as §1
[11] = Antiproliferative activity against mouse C26 cells; type: functional, cell-based
[12] = system: HepG2; experiment: Antiproliferative activity against human HepG2 cells after 72 hrs by MTT assay; type: functional, cell-based; settings: HepG2, 72 h
[13] = Selectivity index, ratio of IC50 for HUVEC to IC50 for human K562 cells; type: toxicity; settings: HUVEC versus K562 cells, read-out: Ratio IC50
Method in brief: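 K562 tumor cells and HUVEC grown in RPMI-1640 with 10% FBS and penicillin-streptomycin at 37 °C under 5% CO2. Viability was read by MTT or MTS assay, with tumor cells exposed to compounds for 48 h. IC50 values came from the Logit method across 3 independent experiments. The index is HUVEC IC50 divided by K562 IC50.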

[14] = system: HepG2; experiment: Antiproliferative activity against human HepG2 cells after 48 hrs by MTT assay; type: functional, cell-based; settings: HepG2, 48 h; method in brief: as §1
[15] = system: HCT-116; experiment: Antiproliferative activity against human HCT116 cells after 72 hrs by MTT assay; type: functional, cell-based; settings: HCT-116, 72 h
[16] = system: HeLa; experiment: Antiproliferative activity against human HeLa cells; type: functional, cell-based
[17] = system: K562; experiment: Antiproliferative activity against human K562 cells after 48 hrs by MTT assay; type: functional, cell-based; settings: K562, 48 h; method in brief: as §1

Structure (SMILES)	IC50 [1] [µM]	IC50 [2] [µM]	logP [3]	IC50 [4] [µM]	IC50 [5] [µM]	IC50 [6] [µM]	IC50 [7] [µM]	IC50 [8] [µM]	IC50 [9] [µM]	IC50 [10] [µM]	IC50 [11] [µM]	IC50 [12] [µM]	selectivity ratio [13]	IC50 [14] [µM]	IC50 [15] [µM]	IC50 [16] [µM]	IC50 [17] [µM]
C=CCc1ccc(O)c(-c2cc(C=O)c(O)c(CC=C)c2)c1	34.1	22.8	4.51	19.7	11.6	31.3	37.3	17.8	20.2	49	–	–	–	–	–	–	–
C=CCc1ccc(O)c(-c2ccc(O)c(CC=C)c2)c1 [HONOKIOL]	34.1	41.3	5	28.4	22.1	65.3	37.3	–	32.9	29.7	65.1	33.9	2.2	34.3	19.1	62	23.9
